The list is not random: actives were taken first. Their share in the collection is about 2.3%.
PLCb3 inh: human PLC-beta3 inhibitors, primary screen, biochemical, fluorescence; 370,000 compounds, 0.18% hits; Purified PLC-beta3, fluorogenic substrate; AID 720704, 2013; 1-phosphatidylinositol 4,5-bisphosphate phosphodiesterase beta-3 (Homo sapiens), Q01970; inhibition, % at 12.2 µM; in the data active means inhibition above about 11%;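 further: 0% = median of compound wells on plate and 100% = full blocker control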
PLCg1 inh: PLC-gamma1 enzyme inhibitors, primary screen, biochemical, fluorescence, purified enzyme; 1-phosphatidylinositol 4,5-bisphosphate phosphodiesterase gamma-1 (Homo sapiens), P19174; fluorogenic substrate; inhibition, % at 12.2 µM; 370,000 compounds, 0.84% hits; in the data active means inhibition above about 9.5%
Tn7 DDE FP: inhibitors of Tn7 peptide binding to fibrin DD(E), primary screen, biochemical, fluorescence polarization, human fibrin, Tn7 probe. 370,000 compounds, 0.13% hits. Fibrinogen beta chain (Homo sapiens), P02675. inhibition, % at 8.3 µM. FP displacement of FITC-Tn7 peptide from fibrin DD(E); 0% = median of compound wells per plate. AID 720508, 2013;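 active means inhibition above the mean of compounds falling within the control limits plus 3 SD of them, cut at about 14% in these data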;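 further: 0% = plate median of compound wells and 100% = 10 µM Aha-Tn7 peptide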
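Test system: human clot-derived fibrin DD(E) complex / Quantity: 2 µM final DD(E) protein / Incubation: 10 min plus 3 h, room temperature / Measured by: fluorescence polarization / Benchmarks: high control of 10 µM Aha-Tn7 peptide / Replicates: singlicate testing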
DDE Tn6 FP inh: inhibitors of Tn6 peptide binding to fibrin DD(E), primary screen, biochemical, fluorescence polarization, human fibrin, Tn6 probe. inhibition, % at 8.3 µM. AID 720509, 2013. Fibrin DD(E) TRITC-Tn6 fluorescence polarization displacement. 370,000 compounds, 0.21% hits. Fibrinogen beta chain (Homo sapiens), P02675;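 active means inhibition above a per-campaign cutoff: mean of compounds within control limits plus 3 SD, cut at about 15% in these data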;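 further: 0% = median of all compound wells on the plate and 100% = blocking peptide control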
ADAM10 inh: human ADAM10 inhibitors, primary screen, biochemical, QFRET, HTS | recombinant ADAM10, EDANS/DABCYL FRET peptide cleavage, 3 h | 370,000 compounds, 0.62% hits | inhibition, % at 7 µM | Disintegrin and metalloproteinase domain-containing protein 10 (Homo sapiens), O14672;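 active means inhibition above a per-campaign cutoff equal to the mean of compounds falling between control-based bounds plus 3 SD, cut at about 20% in these data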;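 further: 0% = DMSO wells while the 100% control is not disclosed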
ADAM17 inh: ADAM17 inhibitors, primary screen, biochemical, QFRET; recombinant ADAM17, EDANS/DABCYL FRET peptide cleavage; AID 720648, 2013; Disintegrin and metalloproteinase domain-containing protein 17 (Homo sapiens), P78536; 370,000 compounds, 0.83% hits; inhibition, % at 6.95 µM;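 active means inhibition above the mean of compounds lying between control limits plus 3 SD, set per campaign, cut at about 8.5% in these data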;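 further: 0% = DMSO-only wells as the low control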
ADAM10 counter: ADAM10 inhibitors, counter-screen for ADAM17 exosite inhibitor project, biochemical, FRET, human ADAM10. shares compounds with ADAM17 inh. recombinant ADAM10, EDANS/DABCYL FRET peptide cleavage, 3 h. inhibition, % at 6.95 µM. 2,900 compounds, 47% hits. AID 743256, 2014;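 active means mean inhibition over the triplicate runs exceeds the activity threshold set in the earlier primary screen, cut at about 20% in these data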;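 further: 0% = DMSO wells and 100% = marimastat wells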
ADAM17 confirm: ADAM17 inhibitors, hit retest, confirmation, biochemical, QFRET peptide cleavage; inhibition, % at 6.95 µM; recombinant ADAM17, EDANS/DABCYL QFRET peptide cleavage; shares compounds with ADAM17 inh; 2,900 compounds, 65% hits;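 active means mean inhibition across replicates above the hit cutoff set in the primary screen, cut at about 8.5% in these data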;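 further: 0% = DMSO wells and 100% = marimastat wells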
* marks the source's active call; other numbers are inactive results; i = inactive; . = not tested or not shown.

SMILES	PLCb3 inh	PLCg1 inh	Tn7 DDE FP	DDE Tn6 FP inh	ADAM10 inh	ADAM17 inh	ADAM10 counter	ADAM17 confirm
CC1(C)C([N+](=O)[O-])C(c2ccccc2O)NC(c2ccccc2O)C1[N+](=O)[O-] (centres undefined)	-2	4	-8	-7	5	9.3*	23*	15*
CC(C)CN1C(=O)C[C@@]2(C(=O)N(C)c3ccc(NS(=O)(=O)C4CC4)cc32)C1c1ccccc1 (some centres undefined)	1	-1	-1	0	-4	-2	.	.
COc1ccccc1NC(=S)NCc1ccccn1	-12	-12	-2	-1	2	4	.	.
Cc1ccc(C(=O)c2ccccc2C(=O)OCC(=O)Nc2ccc(SC(F)F)cc2)cc1	0	1	4	-5	18	13*	35*	18*
COC(=O)[C@]12C[C@H](CC(=O)NCc3cccs3)C(=O)N(CCc3ccc(OC)c(OC)c3)C1=C[C@H](COCc1ccccc1)O[C@@H]2C	3	1	-3	8	7	2	.	.
O=c1cc(-c2ccccc2Cl)oc2c(NS(=O)(=O)c3ccccc3OC(F)(F)F)ccc(O)c12	1	4	-1	2	15	8.9*	34*	20*
CC(=O)Nc1sc2c(c1-c1nc3ccccc3s1)CCN(C)C2	i	i	7	-2	-264	-82	.	.
Cc1ccc(C2C3=C(CC(C)(C)CC3=O)N=C3c4ccccc4C(=O)C32)cc1 (centres undefined)	-4	7	5	-3	3	8.7*	-16	3
COc1ccc(N2CCN(C(=O)CCC(=O)N3CCOc4ccc(Cl)cc43)CC2)cc1	10	6	-4	3	11	11*	29*	8
CCCCCC[C@@H](CN(CCCC)S(C)(=O)=O)c1ccccc1	-2	-2	9	12	17	55*	-6	2
O=C(NCCn1cc(SCc2ccccc2)c2ccccc21)c1ccccc1F	0	2	-10	-1	16	10*	12	9.2*
O=C(c1cc(Cl)cc(Cl)c1)N1CC[C@H]2[C@H](CCCN2Cc2ccc(F)cc2)C1	4	0	2	-4	0	i	.	.
Fc1ccc(NCc2n[nH]c(=S)n2Cc2ccccc2)cc1	4	6	-7	-8	16	11*	11	9
COc1ccc(-c2n[nH]c(=S)n2-c2ccc(Br)cc2)cc1OC	0	6	-3	-6	2	11*	2	37*
CCOc1ccc(NC(=O)CN(C)CC(=O)Nc2cc(Cl)ccc2C#N)cc1OCC	-1	1	-2	-5	12	9.0*	1	1
CCOc1ccc(NC(=O)CN(C)C(=O)c2cn(-c3ccc(C)cc3)nc2-c2cccc(OC)c2)cc1OCC	-3	3	-12	-7	9	14*	34*	18*
Cc1ccc(S(=O)(=O)N2C[C@H]3C(=O)C[C@@H](c4ccccc4)N(S(=O)(=O)c4ccccc4C)[C@H]3C[C@H]2c2ccccc2)cc1	4	4	-7	-8	13	11*	22*	9.9*
COc1ccccc1NS(=O)(=O)c1cc(NC(=O)c2cccs2)ccc1N1CCCC1	-46	-34	-7	-7	20	10*	-36	4
COC(=O)[C@]12C[C@H](CC(=O)NCc3ccccc3)C(=O)N(Cc3ccco3)C1=C[C@H](COCc1ccccc1)O[C@@H]2C	1	8	-1	-3	6	10*	27*	12*
CC1CCC2(CC1)CCN(CCCOC(=O)NCc1ccc(Cl)cc1)C2=O (centres undefined)	1	1	7	6	4	5	.	.
CCc1ccc(NC(=O)COC(=O)/C=C/c2ccco2)cc1	-22	-14	-8	0	5	11*	2	4
COc1cccc(CNC(=O)[C@H]2CCCN2C(=O)[C@H]2CCCN2C(=O)c2cccc3ccccc23)c1	1	0	0	5	-1	0	.	.
Cc1[nH]c2ccccc2c1N=Nc1ccc(F)cc1	-71	-44	3	-2	10	-3	.	.
COc1cc(-c2c(C(=O)c3ccccc3)[nH]c(N)c2C(N)=O)ccc1O	-4	4	-2	-2	-6	-6	.	.
Cc1ccc(-c2[nH]nc(N)c2N=Nc2ccccc2C)cc1	-2	8	-3	-5	15	9.7*	25*	16*
SMILES	PLCb3 inh	PLCg1 inh	Tn7 DDE FP	DDE Tn6 FP inh	ADAM10 inh	ADAM17 inh	ADAM10 counter	ADAM17 confirm
Cc1cnc(C(=O)OC(C)C(=O)Nc2ccc3c(c2)OCCO3)cn1 (centres undefined)	0	4	-1	0	8	9.9*	5	14*
COc1ccc(-c2ccc(-c3noc(-c4ccc(OC)c(OC)c4)n3)c(OC)n2)cc1	-8	-4	-4	-4	-13	-5	.	.
O=C(Nc1ccc(Cl)c(S(=O)(=O)N2CCOCC2)c1)c1cc2ccccc2oc1=O	2	0	-4	3	-5	-2	.	.
COc1ccc(-c2c(-c3ccc(OCC(=O)NN)cc3O)n[nH]c2C(F)(F)F)cc1	2	0	-3	-5	19	12*	10	8
CCCn1c(=O)c2c(nc3n2CC(C)CN3Cc2ccccc2)n(C)c1=O (centres undefined)	0	2	4	-5	-1	-1	.	.
CCOC(=O)c1c(NC(=O)CSc2nnc3ccccn23)sc2c1CCC2	-8	-3	3	4	-6	-4	.	.
N#CCCn1nc(-c2ccccc2)cc1Nc1ccccc1NC(=O)C(F)(F)F	-9	-14	0	3	-16	-5	.	.
COc1ccccc1NS(=O)(=O)c1cc(NC(=O)Nc2ccccc2)ccc1N1CCCCC1	5	3	-2	-12	13	8.8*	4	8
